Reference: PMC3594649 (Molecular pharmaceutics, 2013)
Read-outs that look alike come from different tables or passages of the source.

How the values were obtained:
[1] = tested on: ileum of TgCYP3A4/hPXR mice; test: In situ intestinal perfusion with mesenteric blood sampling, TgCYP3A4/hPXR mice; assay type: in vivo, mouse; details: for increase in intestinal permeability for darunavir: GF120918 4 μM in perfusate
[2] = concomitant administration of sulforaphane, humans; cited from earlier work
[3] = assay type: in vivo, mouse
How it was run: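 An ileal segment of 2–3 cm was perfused open-loop at 0.2 ml/min, with or without GF120918 (4 μM) in the perfusate. Collected mesenteric blood was analysed by C18 HPLC with fluorescence detection (ex 268/em 347 nm). Metabolite is expressed relative to parent drug.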

**Q.** Which “increase in intestinal permeability for darunavir” value ([1]; TgCYP3A4/hPXR mice not treated with rifampicin, darunavir 100 μM in FaSSIF, p < 0.05) does the source give for `COc1cc2c(cc1OC)CN(CCc1ccc(NC(=O)c3cccc4c(=O)c5cccc(OC)c5[nH]c34)cc1)CC2` [GF120918, N-(4-[2-(1,2,3,4-tetrahydro-6,7-dimethoxy-2-isoquinolinyl)ethyl]-phenyl)-9,10-dihydro-5-methoxy-9-oxo-4-acridine carboxamide] here?
**A.** 56%

**Q.** And the “increase in intestinal permeability for darunavir” value ([1]; rifampicin-treated TgCYP3A4/hPXR mice (10 mg/kg, 3 days), p<0.05)?
**A.** 400%

**Q.** Which “effect on rifampicin-caused decrease of midazolam AUC” value [2] does the source give for `C[S+]([O-])CCCCN=C=S` (stereo not shown) [sulforaphane] here?
**A.** did not reduce

**Q.** Which “effect on intestinal permeability for darunavir” value ([1]; rifampicin-treated TgCYP3A4/hPXR mice, aminobenzotriazole 100 μM in perfusate) does the source give for `Nn1nnc2ccccc21` [aminobenzotriazole] here?
**A.** did not increase

**Q.** What does the source list for `CC(C)(O)CN(C[C@@H](O)[C@H](Cc1ccccc1)NC(=O)O[C@H]1CO[C@H]2OCC[C@H]21)S(=O)(=O)c1ccc(N)cc1` [R426857]?
**A.** concentration of R426857 relative to darunavir in mesenteric blood ([3]; TgCYP3A4/hPXR mice, perfusion without GF120918): less than 0.8%; relative amount of R426857 to darunavir in mesenteric blood ([3]; perfused with GF120918, rifampicin-treated TgCYP3A4/hPXR mice): 3.1%; relative amount of R426857 to darunavir in mesenteric blood ([3]; perfused with GF120918, untreated TgCYP3A4/hPXR mice): 1.6%
